In ChEMBL document CHEMBL1156484, “Hot spots in prion protein for pathogenic conversion” (Proc Natl Acad Sci U S A, 2007):
Active and inactive are the calls of the source. The rule behind the calls is not given here.

Assays:
cells [1] = format: functional, cell-based; settings: Mus musculus, GT1-7
[2] = Cytotoxicity against mouse GT1-7 cells at 1 uM; format: cell-based; settings: gt1-7, 1 µM
GT1-7 = assay: Effect on cellular form PrP expression in mouse GT1-7 cells; format: functional, cell-based
How it was run: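 Uninfected GT1-7 mouse neuronal cells (~2 × 10^5 per well) treated 15 h after plating, from 100 mM DMSO stocks diluted in medium (solvent control 0.1%), for 72 h. Lysates in Triton X-100/DOC buffer, normalized to 2 mg protein/ml. PrPC detected by Western blot with SAF32 antibody and ECL, then scanned.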

Mus musculus [3] = species on record: Mus musculus; assay: Binding affinity to recombinant mouse cellular form PrP (23-231)
cells [4] = format: functional, cell-based; settings: Mus musculus, GT1-7, 72 h
Mus musculus [5] = species on record: Mus musculus; assay: Stabilization of recombinant mouse cellular form PrP (23-231) conformation at 10 uM
Mus musculus [6] = assay: Survival of intraventricularly dosed mouse infected with human transmissible spongiform encephalopathies agent Fukuoka1 at 250 ug/kg, after 42 to 70 days post-infection; format: functional
How it was run: (§1)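 4-week-old male ddY mice inoculated in the right temporal lobe with 20 μl of 10% FK-1 (Fukuoka-1) infected brain homogenate. Drug in 5% glucose/saline (10 mg/ml stock, 0.2-μm filtered) given at 250 μg/kg per day by intraventricular osmotic-pump infusion over the stated d.p.i. window. Vehicle-only controls. Mice examined daily for neurological signs; survival analysed by Kaplan–Meier.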

Mus musculus [7] = assay: Survival of intraventricularly dosed mouse infected with human transmissible spongiform encephalopathies agent Fukuoka1 at 250 ug/kg, after 70 to 98 days post-infection; format: functional
How it was run: as §1

| SMILES | IC50 (cells [1]) | Activity [2] | other results |
| --- | --- | --- | --- |
| C=CCSC1=N/C(=C\c2ccccc2Br)C(=O)S1 | > 100 µM | Toxic |  |
| C[C@]12CCC(=O)C=C1CC[C@@H]1[C@@H]2[C@@H](O)C[C@@]2(C)[C@H]1CC[C@]2(O)C(=O)COC(=O)CCC(=O)O [HYDROCORTISONE HEMISUCCINATE ANHYDROUS] | > 100 µM | Toxic |  |
| C=CCc1cc(/C=C2/C(=O)NC(=S)N(CC=C)C2=O)cc(OC)c1O | > 100 µM | Toxic |  |
| Cc1ccc(N2C(=O)c3ccc(C(=O)OCC(C)C)cc3C2=O)cc1C | > 100 µM | Toxic |  |
| COc1ccccc1C(=O)c1c(C(=O)O)ccc2ccccc12 | > 100 µM | Toxic |  |
| CC(=O)Nc1ccc(Cc2ccc(NC(C)=O)cc2)cc1 | > 100 µM | Toxic |  |
| O=C(Nc1ccc2ccccc2c1)c1cccc(C(=O)Nc2ccc3ccccc3c2)c1 | > 100 µM | Toxic |  |
| O=C1C=CC(=O)N1c1ccc(Cc2ccc(N3C(=O)C=CC3=O)c(Cl)c2)cc1Cl | > 100 µM | Toxic |  |
| CC(=O)[C@H]1CC[C@H]2[C@@H]3C[C@H](O)[C@@H]4C[C@H](O)CC[C@]4(C)[C@H]3CC[C@]12C | > 100 µM | Toxic |  |
| O=C(Nc1ccc(I)cc1)c1cccc(I)c1 | > 100 µM | Toxic |  |
| Cc1nc2c(n1CCO)C(=O)c1nc(C)n(CCO)c1C2=O | > 100 µM | Toxic |  |
| Cc1ccc(N2C(=O)c3ccc(C(=O)OCC(C)C)cc3C2=O)cc1Cl | > 100 µM | Toxic |  |
| CCCCOC(=O)c1ccc(NC(=O)Nc2cc(C)ccc2C)cc1 | > 100 µM | Toxic |  |
| O=C(c1cccc(I)c1)c1cccc(I)c1 | > 100 µM | Toxic |  |
| CS(=O)(=O)O[C@H]1C[C@H](n2cc(F)c(=O)[nH]c2=O)O[C@@H]1CO | > 100 µM | Toxic |  |
| O=C(Nc1ccc(Cc2ccc(NC(=O)C(Cl)(Cl)Cl)cc2)cc1)C(Cl)(Cl)Cl | > 100 µM | Toxic |  |
| O=C(Nc1ccc(NC(=O)c2cccc3ccccc23)cc1)c1cccc2ccccc12 | > 100 µM | Toxic |  |
| O=C(c1ccc(I)c([N+](=O)[O-])c1)c1ccc(I)c([N+](=O)[O-])c1 | > 100 µM | Toxic |  |
| COc1ccc(C(=O)N=C2C=C(Br)C(=O)C(Br)=C2)cc1 | > 100 µM | Toxic |  |
| Cc1sc(C(O)c2sc(C)c(C)c2I)c(I)c1C | > 100 µM | Toxic |  |
| O=C(Nc1ccc(I)cc1C(=O)O)c1ccc(Cl)cc1 | > 100 µM | Toxic |  |
| COc1ccc(NC(=O)c2cc(Br)ccc2I)cc1Cl | > 100 µM | Toxic |  |

| SMILES | IC50 (cells [1]) | Activity [2] | other results |
| --- | --- | --- | --- |
| O=C(Nc1cc(Cl)c(Cl)cc1Cl)Nc1cc(Cl)c(Cl)cc1Cl | > 100 µM | Toxic |  |
| COc1ccc(C(=O)c2ccc(Br)c([N+](=O)[O-])c2)cc1C | > 100 µM | Toxic |  |
| Cc1ccc(S(=O)(=O)Nc2ccccc2N(C)S(=O)(=O)c2ccc(C)cc2)cc1 | > 100 µM | Toxic |  |
| O=c1n(S(=O)(=O)c2ccc(Cl)cc2)c2ccccc2n1S(=O)(=O)c1ccc(Cl)cc1 | > 100 µM | Toxic |  |
| O=C(O)c1ccc(C(=O)O)c(C(=O)Nc2ccc3c(c2)-c2ccccc2C3)c1 | > 100 µM | Toxic |  |
| CC1CCCN(C(=O)Nc2ccc(Cc3ccc(NC(=O)N4CCCC(C)C4)cc3)cc2)C1 (configuration not stated) | > 100 µM | Toxic |  |
| O=C(CCl)Nc1ccc(Cc2ccc(NC(=O)CCl)cc2)cc1 | > 100 µM | Toxic |  |
| Cc1ccc(C(=O)Nc2cccc([N+](=O)[O-])c2C)cc1I | > 100 µM | Toxic |  |
| O=C(CN1CCOCC1)Nc1ccc(Cc2ccc(NC(=O)CN3CCOCC3)cc2)cc1 | > 100 µM | Toxic |  |
| O=C(O)/C=C/C(=O)Nc1ccc(Cc2ccc(NC(=O)/C=C/C(=O)O)cc2)cc1 | > 100 µM | Toxic |  |
| O=C(CN1CCCC1)Nc1ccc(Cc2ccc(NC(=O)CN3CCCC3)cc2)cc1 |  |  | Activity (GT1-7): inactive; Activity (Mus musculus [3]): 3.9 ×10⁻⁶ M; IC50 (cells [4]): 1.35 µM; Activity (Mus musculus [5]): Stable; Survival (Mus musculus [6]): 132.3 days; Survival (Mus musculus [7]): 141.5 days |
| CC(=O)CC(=O)Nc1ccc(Cc2ccc(NC(=O)CC(C)=O)cc2)cc1 | > 100 µM | Toxic |  |
| O=C(Nc1ccc(I)cc1)c1ccccc1I | > 100 µM | Toxic |  |
| COc1ccc(C(=O)NNC(=O)c2ccc(OC)c(I)c2)cc1Br | > 100 µM | Toxic |  |
| O=C(N/N=C/c1cc(Cl)cc(Cl)c1O)c1cccc(I)c1 | > 100 µM | Toxic |  |
| CCN(CCO)CCNc1ccc(C)c2sc3ccccc3c(=O)c12 | > 100 µM | Toxic |  |
| Cc1c(NC(=O)c2cccc(I)c2)ccc([N+](=O)[O-])c1C | > 100 µM | Toxic |  |
| O=S(=O)(c1cc(Cl)cc(Br)c1O)c1cc(Cl)cc(Br)c1O | > 100 µM | Toxic |  |
| O=C(Nc1ccc(Cc2ccc(NC(=O)c3cccc([N+](=O)[O-])c3)cc2)cc1)c1cccc([N+](=O)[O-])c1 | > 100 µM | Toxic |  |
| CCCCOC(=O)c1ccc2c(c1)C(=O)N(c1ccc(Oc3ccccc3)cc1)C2=O | > 100 µM | Toxic |  |
| O=C(CN1CCCCC1)Nc1ccc(Cc2ccc(NC(=O)CN3CCCCC3)cc2)cc1 | > 100 µM | Toxic |  |
| O=C1C=CC(=O)N1c1ccc(Cc2ccc(N3C(=O)C=CC3=O)cc2)cc1 | > 100 µM | Toxic |  |
